# Screening data (PubChem BioAssay)
# Shown are actives, neighbours in structure and some others; about 4.9% of the full set was active somewhere.
# STAT1 inh = STAT1 signaling inhibitors, primary screen, cell-based, HTS, luciferase reporter; NIH 3T3 STAT1-luciferase reporter, IFN-gamma, luminescence; inhibition, % at 5.5 µM; 0.35% of 200,000 active;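 active = inhibition above a set limit, the mean inhibition across all tested compounds plus 3 SD, cut at about 34% in these data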
# STAT3 blocker = IL-6 driven STAT3 reporter inhibitors, primary screen, U3A cells, luciferase, luminescence, MLSCN library; 0.89% of 190,000 active; AID 862, 2007; inhibition, % at 5.5 µM; IL-6 STAT3-luciferase reporter; host cell line lacks STAT1;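 active = inhibition above the mean inhibition across all screened compounds plus 3 SD, cut at about 44% in these data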
# STAT1 activator = STAT1 signaling activators, primary screen, cell-based, HTS, luciferase reporter; NIH 3T3 STAT1-luciferase reporter, IFN-gamma, luminescence; 100% = IFN-gamma alone, no compound; activation (% of control), % at 5.5 µM; 2.6% of 200,000 active; AID 932, 2007;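 active = activation above the screen-wide mean activation plus 3 SD, cut at about 130% in these data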
# NF-kB neuron act = activators of NF-kB expression in neurons, primary screen, cell-based, HTS | human neuronal cells, NF-kB reporter expression; active compounds read high | fold change at 12.5 µM | 1.6% of 190,000 active | AID 1239, 2008; in the data active = fold change above about 3.3
# STAT3 activator = IL-6 driven STAT3 reporter potentiators, primary screen, U3A cells, luciferase, luminescence, MLSCN library. activation (% of control), % at 5.6 µM. IL-6 STAT3-luciferase reporter; 100% = signal with IL-6 EC80 alone. 0.91% of 190,000 active;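 active = activation above the screen-wide mean of compound activation plus 3 SD, cut at about 130% in these data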
#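 Material: human U3A cells carrying STAT3-luciferase construct. Measured by: reporter luminescence signal. Timing: compound 1 h, then IL-6 6 h at 37 °C.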
# APP 5'UTR act = activators of APP 5'UTR luciferase reporter, primary screen, SH-SY5Y cells; SH-SY5Y APP 5'UTR luciferase reporter, luminescence; zero percent = DMSO vehicle wells; activation, % at 2 µM; 1% of 190,000 active; AID 1276, 2008;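 active = activation above a set limit, based on mean plus 3 SD of controls, cut at about 140% in these data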
# STAT1 act conf = STAT1 signaling activators, confirmation, cell-based, HTS, luciferase reporter | shares compounds with STAT1 activator | NIH 3T3 STAT1-luciferase reporter, IFN-gamma potentiation, luminescence; 100% = IFN-gamma EC80 alone, no compound | activation (% of control), % at 5.7 µM | 97% of 1,200 active | AID 1262, 2008;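 active = activation above a set limit carried over from the earlier primary STAT1 screen, cut at about 140% in these data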
# NFkB act STAT1ct = NF-kB reporter activators, TNF-alpha stimulated, counter-screen for STAT1 activator project, cell-based, HEK293T, luciferase luminescence; shares compounds with STAT1 activator; 100% = TNF-alpha with vehicle only; activation (% of control), % at 5.7 µM; 43% of 1,200 active; AID 1306, 2008;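 active = activation above the mean of solvent-only control wells plus 3 SD, set per campaign, cut at about 130% in these data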;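 also: TNF-alpha given at a submaximal dose yielding about 80% of full reporter signal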
# STAT3 act STAT1c = STAT3 reporter activation by STAT1 hits, confirmation, counter-screen for STAT1 activator project, U3A cells, luciferase, luminescence. shares compounds with STAT1 activator. activation (% of control), % at 5.7 µM. 46% of 1,200 active. IL-6; cells lack STAT1; 100 = IL-6 alone, no compound effect. AID 1316, 2008;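 active = activation above the solvent-only control well mean plus 3 SD, set per plate batch, cut at about 110% in these data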;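 also: higher means more STAT3 reporter activation so hits are non-selective activators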
# A number is an active result; – = inactive; · = no result shown.
SMILES,STAT1 inh,STAT3 blocker,STAT1 activator,NF-kB neuron act,STAT3 activator,APP 5'UTR act,STAT1 act conf,NFkB act STAT1ct,STAT3 act STAT1c
COc1ccc(/C=C/C(=O)Nc2ccccc2)cc1OC,–,–,152.5,–,–,–,163.4,–,–
CCOC(=O)CSc1nc2cc3c(cc2cc1C#N)OCO3,–,–,155,4.1,–,–,223,144,115
S=c1[nH]nc(Cc2ccccc2)n1-c1cccc2ccccc12,–,–,–,–,–,–,·,·,·
CCOc1ccc(/C=N/N(C)c2ccccc2)cc1OC,–,–,163.3,4.93,–,–,186.7,142.0,–
CCN=c1scc(-c2ccco2)n1/N=C/c1ccc(O)cc1,–,–,–,–,–,–,·,·,·
COc1ccc(-n2c(=O)[nH]c3c(C(N)=O)nc(C4CCCCC4)nc32)cc1,–,–,–,–,–,–,·,·,·
COc1ccccc1-c1nc(-c2ccncc2)no1,–,–,159.4,–,–,–,188.5,–,110.6
Cc1ccc(S(=O)(=O)n2nc(C)cc2C)cc1,–,–,–,–,–,–,·,·,·
N#Cc1c(NC(=S)NC(=O)c2ccccc2)sc2c1CCCC2,–,–,–,–,–,–,·,·,·
COC(=O)c1sccc1NC(=O)C1C2C=CC(C2)C1C(=O)O (centres undefined),–,–,–,–,–,–,·,·,·
Cc1nc(N)sc1C(=O)N/N=C/c1ccccc1[N+](=O)[O-],–,–,156.5,–,–,–,155.0,–,117.5
CC1(C)Cc2c(sc3nc(-c4ccccc4)n(N)c(=O)c23)CO1,–,–,–,–,–,–,·,·,·
CCN1C(=O)C(O)(CC(=O)c2cccc(-n3cccc3)c2)c2ccccc21 (centres undefined),–,–,–,–,–,–,·,·,·
O=C(CCl)Nc1cccc(-c2cnc3ccccc3n2)c1,–,–,–,–,–,·,·,·,·
CCN1CCN(C(=O)C(C)Nc2ccc(OC)cc2OC)CC1 (centres undefined),–,–,–,–,–,–,·,·,·
CCC/C=N/Nc1nc2ccccc2s1,–,–,163,6,–,–,225,143,127
CC(=O)OCCCN1c2ccccc2Nc2nnc(-c3ccccc3)cc21,–,–,158,–,–,171,192,–,–
Fc1ccccc1Nc1nc2c(s1)CCc1ccccc1-2,–,–,198,7.8,–,164,268,157,161
COc1ccc(CCN(C)C(=O)CCc2nnc(-c3ccccc3)o2)cc1OC,–,–,159,4.1,–,–,166,–,116
COCC(C)NC(=O)c1cc(-c2ccc(O)cc2)on1 (centres undefined),–,–,–,–,–,–,·,·,·
O=C(Nc1nc2c(s1)CCCC2)c1ccc2ncsc2c1,–,–,182,–,–,160,271,139,111
Nc1ccc(-c2nc3ccc(N)cc3[nH]2)cc1,–,–,–,·,–,–,·,·,·
COc1ccc(C(=O)C2CCN(C(=S)Nc3ccc(F)cc3)CC2)cc1,–,–,–,–,–,–,·,·,·
O=C(CCc1nnc(C2CCCCC2)o1)N1CCN(c2ccccc2F)CC1,–,–,163.4,–,–,–,172.1,136.6,117.0
COCCNC(=O)c1noc2c1CCc1cc(OC)ccc1-2,–,–,–,–,–,–,·,·,·
